Test results reported in paper PMC7047882 (Archives of biochemistry and biophysics, 2019).
Read-outs that look alike come from different tables or passages of the source.

How the values were obtained:
[1] = molecular target: T1, bovine brain tubulin (Bos taurus, UniProt P81947+Q6B856); assay: biochemical; format: binding; details: for inhibition at 30 µM: pH 6.9, read-out: Effect on DZA binding (% inhibition ± SE)
[2] = molecular target: T1, bovine brain tubulin; assay: Recovery of compound-induced aberrant tubulin polymer by centrifugation; format: biochemical; details: for tubulin recovery by centrifugation (in words): pH 6.9, 2 mM MgCl2, 22 °C
Outline: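 Electrophoretically homogeneous bovine brain tubulin, without gel filtration, was used. Reaction mixtures contained 0.1 M Mes (pH 6.9 or 6.5, adjusted with NaOH) with 2 mM MgCl₂ at 22 °C. The test compound was added from dimethyl sulfoxide stocks, and controls received equal dimethyl sulfoxide. Reactions were run in glass vessels, and aberrant polymer was harvested by centrifugation and read as tubulin in pellets.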

[3] = molecular target: T1, bovine brain tubulin; assay: Turbidity development; format: biochemical
Outline: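 Electrophoretically homogeneous bovine brain tubulin, without the gel-filtration step used for the binding studies. Reactions were run in glass vessels in 0.1 M Mes, brought to pH 6.5 or 6.9 with NaOH, with MgCl2 (for example 2 mM, 22 °C). Test compounds were added from dimethyl sulfoxide stocks, with the same dimethyl sulfoxide concentration in controls. The read-out was turbidity development.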

[4] = test system: tubulin; details: cited from earlier work
[5] = test system: tubulin; details: cited from earlier work; remark: listed apart in the source
[6] = test system: tubulin; details: cited from earlier work; remark: listed apart in the source
[7] = test system: cultured cancer cells; details: cited from earlier work

T1 sequence (Q6B856 whole entry): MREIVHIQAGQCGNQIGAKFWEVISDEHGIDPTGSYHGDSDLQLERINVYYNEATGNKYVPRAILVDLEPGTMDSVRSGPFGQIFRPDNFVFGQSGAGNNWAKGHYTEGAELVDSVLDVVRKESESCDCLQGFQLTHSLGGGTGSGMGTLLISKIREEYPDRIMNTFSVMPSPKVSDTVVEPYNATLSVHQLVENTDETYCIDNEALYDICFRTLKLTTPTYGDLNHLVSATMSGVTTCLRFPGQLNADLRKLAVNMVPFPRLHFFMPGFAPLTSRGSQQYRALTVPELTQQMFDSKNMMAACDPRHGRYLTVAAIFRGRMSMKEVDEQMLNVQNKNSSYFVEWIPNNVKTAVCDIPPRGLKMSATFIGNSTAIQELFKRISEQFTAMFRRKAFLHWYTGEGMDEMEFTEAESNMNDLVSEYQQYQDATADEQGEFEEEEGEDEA
T1 sequence (P81947 whole entry): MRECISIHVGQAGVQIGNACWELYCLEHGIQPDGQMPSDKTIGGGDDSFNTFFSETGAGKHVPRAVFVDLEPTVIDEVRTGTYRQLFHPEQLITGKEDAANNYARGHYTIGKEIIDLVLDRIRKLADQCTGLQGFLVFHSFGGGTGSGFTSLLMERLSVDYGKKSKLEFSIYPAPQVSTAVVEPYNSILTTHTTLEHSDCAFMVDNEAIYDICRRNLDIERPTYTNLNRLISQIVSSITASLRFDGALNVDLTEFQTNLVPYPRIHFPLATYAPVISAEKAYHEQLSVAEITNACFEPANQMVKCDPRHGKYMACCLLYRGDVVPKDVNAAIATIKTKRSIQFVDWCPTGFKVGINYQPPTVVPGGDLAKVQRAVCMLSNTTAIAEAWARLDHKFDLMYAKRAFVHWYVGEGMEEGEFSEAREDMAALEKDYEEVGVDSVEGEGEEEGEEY

COc1cc2cc(c1Cl)N(C)C(=O)C[C@H](OC(=O)[C@H](C)N(C)C(C)=O)[C@]1(C)O[C@H]1[C@H](C)[C@@H]1C[C@@](O)(NC(=O)O1)[C@H](OC)/C=C/C=C(\C)C2 [Maytansine, maytansine]
inhibition at 30 µM [1]: 9.2 ± 6%

CC[C@]1(O)C[C@@H]2CN(CCc3c([nH]c4ccccc34)[C@@](C(=O)OC)(c3cc4c(cc3OC)N(C)[C@H]3[C@@](O)(C(=O)OC)[C@H](OC(C)=O)[C@]5(CC)C=CCN6CC[C@]43[C@@H]65)C2)C1 [Vinblastine, vinblastine]
tubulin recovery by centrifugation (in words) ([2]; 20 μM compound): even larger amounts
inhibition of [^3H]DZA binding to tubulin (in words) [1]: absolutely no inhibitory effect
Effect on DZA binding (% enhancement ± SE; indicated by E before the value) ([1]; pH 6.9): E 11 ± 5%

CC[C@H](C)[C@@H]([C@@H](CC(=O)N1CCC[C@H]1[C@H](OC)[C@@H](C)C(=O)N[C@@H](Cc1ccccc1)c1nccs1)OC)N(C)C(=O)[C@@H](NC(=O)[C@H](C(C)C)N(C)C)C(C)C [D10, dolastatin 10]
tubulin recovery by centrifugation (in words) ([2]; 10 and 20 μM compound): even larger amounts
turbidity development (in words) ([3]; all conditions examined): Extensive turbidity development
inhibition of [^3H]DZA binding to tubulin (in words) ([1]; without a tubulin preincubation): inhibition was negligible

CN[C@H](C(=O)N[C@H](C(=O)N(C)[C@H](/C=C(\C)C(=O)O)C(C)C)C(C)(C)C)C(C)(C)c1cn(C)c2ccccc12 [Hemiasterlin, hemiasterlin]
tubulin recovery by centrifugation (in words) ([2]; 20 μM compound): a moderate amount
inhibition at 30 µM [1]: 43 ± 3%

CC(C)[C@H](O)C(=O)N[C@H]1Cc2ccc3c(c2)[C@]24C5=C(N=C(O5)[C@H](C(C)C)NC1=O)c1nc(Cl)c(o1)-c1c(Cl)[nH]c5cccc(c15)-c1cccc2c1N[C@@H]4O3 [DZA, diazonamide A]
inhibition of binding of [^3H]vinblastine to tubulin (in words) [4]: no inhibition
inhibition of tubulin assembly (in words) [5]: potent inhibitor
inhibition of binding of [^3H]D10 to tubulin (in words) [6]: no inhibition
tubulin recovery by centrifugation (in words) ([2]; 10 and 20 μM compound): large amounts
tubulin recovered in pellets (in words) ([2]; pH 6.5, 2 mM MgCl2, 22 °C): almost all the tubulin
turbidity development (in words) ([3]; 0.1 M Mes (pH 6.5), 2 mM MgCl2, 22 °C): differed little from that with D10
inhibition of [^3H]DZA binding to tubulin (in words) [1]: no inhibition of binding

COc1ccc(/C=C\c2cc(OC)c(OC)c(OC)c2)cc1O [Combretastatin A-4, combretastatin A-4]
inhibition at 30 µM [1]: 17 ± 3%

COc1ccc(C[C@H]2NC(=O)/C=C/C[C@@H]([C@H](C)[C@H]3O[C@@H]3c3ccccc3)OC(=O)[C@H](CC(C)C)OC(=O)[C@H](C)CNC2=O)cc1Cl [Cryptophycin 1, cryptophycin 1]
IC50 values for cultured cancer cells (in words) [7]: picomolar
turbidity development (in words) ([3]; most conditions examined): little turbidity development
maximal inhibition of [^3H]DZA binding ([1]; preincubated tubulin, near maximal with 3 μM compound): 50-60%
